Data reported in ChEMBL document CHEMBL1944570, “Discovery of 4''-ether linked azithromycin-quinolone hybrid series: influence of the central linker on the antibacterial activity” (ACS Med Chem Lett, 2011).
Converted amounts (≈) assume the structure as drawn.

Assays:
Type in all cases: functional
[1] = tested on: Staphylococcus aureus; assay: Antibacterial activity against ciprofloxacin-resistant Staphylococcus aureus by agar microdilution method
How it was run: (§1)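 MIC by agar microdilution following NCCLS standards; strains drawn from the PLIVA Research Institute culture collection. MIC reported in μg/mL.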

[2] = tested on: Staphylococcus aureus; assay: Antibacterial activity against constitutive MLS resistant Staphylococcus aureus by agar microdilution method; how it was run: as §1
[3] = tested on: Haemophilus influenzae; assay: Antibacterial activity against Haemophilus influenzae B0529 by agar microdilution method
How it was run: (§2)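 Agar microdilution MIC per NCCLS standards against strains from the Pliva Research Institute culture collection; values in µg/mL. Panel included erythromycin-susceptible strains and strains with inducible or constitutive MLS resistance.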

[4] = tested on: Staphylococcus aureus; assay: Antibacterial activity against erythromycin-susceptible Staphylococcus aureus by agar microdilution method; how it was run: as §2
[5] = tested on: Streptococcus pneumoniae; assay: Antibacterial activity against efflux mediated macrolide resistant Streptococcus pneumoniae by agar microdilution method; how it was run: as §1
[6] = tested on: Moraxella catarrhalis; assay: Antibacterial activity against Moraxella catarrhalis by agar microdilution method; how it was run: as §2
[7] = tested on: Streptococcus pyogenes; assay: Antibacterial activity against erythromycin-susceptible Streptococcus pyogenes by agar microdilution method; how it was run: as §1
[8] = tested on: Staphylococcus aureus; assay: Antibacterial activity against efflux mediated macrolide resistant Staphylococcus aureus by agar microdilution method; how it was run: as §1
[9] = tested on: Streptococcus pyogenes; assay: Antibacterial activity against Streptococcus pyogenes with inducible resistance to MLS by agar microdilution method; how it was run: as §1
[10] = tested on: Staphylococcus aureus; assay: Antibacterial activity against Staphylococcus aureus with inducible resistance to MLS by agar microdilution method; how it was run: as §1
[11] = tested on: Streptococcus pneumoniae; assay: Antibacterial activity against constitutive MLS resistant Streptococcus pneumoniae by agar microdilution method; how it was run: as §1
[12] = tested on: Streptococcus pyogenes; assay: Antibacterial activity against efflux mediated macrolide resistant Streptococcus pyogenes by agar microdilution method; how it was run: as §1
[13] = tested on: Streptococcus pyogenes; assay: Antibacterial activity against constitutive MLS resistant Streptococcus pyogenes by agar microdilution method; how it was run: as §1
[14] = tested on: Streptococcus pneumoniae; assay: Antibacterial activity against erythromycin-susceptible Streptococcus pneumoniae by agar microdilution method; how it was run: as §1

Row | Compound | MIC [1] [µg/mL] | MIC [2] [µg/mL] | MIC [3] [µg/mL] | MIC [4] [µg/mL] | MIC [5] [µg/mL] | MIC [6] [µg/mL] | MIC [7] [µg/mL] | MIC [8] [µg/mL] | MIC [9] [µg/mL] | MIC [10] [µg/mL] | MIC [11] [µg/mL] | MIC [12] [µg/mL] | MIC [13] [µg/mL] | MIC [14] [µg/mL]
1 | CC[C@H]1OC(=O)[C@H](C)[C@@H](O[C@H]2C[C@@](C)(OC)[C@@H](OCCNCCNc3cc4c(=O)c(C(=O)O)cn(C5CC5)c4cc3Cl)[C@H](C)O2)[C@H](C)[C@@H](O[C@@H]2O[C@H](C)C[C@H](N(C)C)[C@H]2O)[C@](C)(O)C[C@@H](C)CN(C)[C@H](C)[C@@H](O)[C@]1(C)O | ≥ 64 | > 64 | 2 (≈ 1.82 µM) | 4 (≈ 3.65 µM) | 0.25 (≈ 0.228 µM) | 0.5 (≈ 0.456 µM) | ≤ 0.125 | 8 (≈ 7.29 µM) | 1 (≈ 0.912 µM) | 64 (≈ 58.4 µM) | 64 (≈ 58.4 µM) | 8 (≈ 7.29 µM) | 16 (≈ 14.6 µM) | ≤ 0.125
2 | CC[C@H]1OC(=O)[C@H](C)[C@@H](O[C@H]2C[C@@](C)(OC)[C@@H](OCCNCCNc3cc4c(cc3F)c(=O)c(C(=O)O)cn4C3CC3)[C@H](C)O2)[C@H](C)[C@@H](O[C@@H]2O[C@H](C)C[C@H](N(C)C)[C@H]2O)[C@](C)(O)C[C@@H](C)CN(C)[C@H](C)[C@@H](O)[C@]1(C)O | ≥ 64 | 64 (≈ 59.2 µM) | 4 (≈ 3.7 µM) | 2 (≈ 1.85 µM) | – | 1 (≈ 0.926 µM) | ≤ 0.125 | 2 (≈ 1.85 µM) | – | 64 (≈ 59.2 µM) | 32 (≈ 29.6 µM) | 1 (≈ 0.926 µM) | 1 (≈ 0.926 µM) | ≤ 0.125
3 | CC[C@H]1OC(=O)[C@H](C)[C@@H](O[C@H]2C[C@@](C)(OC)[C@@H](OCCNCCOCCNc3cc4c(cc3F)c(=O)c(C(=O)O)cn4C3CC3)[C@H](C)O2)[C@H](C)[C@@H](O[C@@H]2O[C@H](C)C[C@H](N(C)C)[C@H]2O)[C@](C)(O)C[C@@H](C)CN(C)[C@H](C)[C@@H](O)[C@]1(C)O | ≥ 64 | > 64 | 8 (≈ 7.11 µM) | 8 (≈ 7.11 µM) | – | 8 (≈ 7.11 µM) | ≤ 0.125 | 8 (≈ 7.11 µM) | – | 64 (≈ 56.9 µM) | 2 (≈ 1.78 µM) | 1 (≈ 0.889 µM) | 2 (≈ 1.78 µM) | ≤ 0.125
4 | CC[C@H]1OC(=O)[C@H](C)[C@@H](O[C@H]2C[C@@](C)(OC)[C@@H](OCCNCCOCCOCCNc3cc4c(=O)c(C(=O)O)cn(C5CC5)c4cc3Cl)[C@H](C)O2)[C@H](C)[C@@H](O[C@@H]2O[C@H](C)C[C@H](N(C)C)[C@H]2O)[C@](C)(O)C[C@@H](C)CN(C)[C@H](C)[C@@H](O)[C@]1(C)O | ≥ 64 | 32 (≈ 27 µM) | 4 (≈ 3.38 µM) | 4 (≈ 3.38 µM) | – | 1 (≈ 0.844 µM) | ≤ 0.125 | 1 (≈ 0.844 µM) | – | 64 (≈ 54 µM) | 64 (≈ 54 µM) | 2 (≈ 1.69 µM) | 2 (≈ 1.69 µM) | ≤ 0.125
5 | CC[C@H]1OC(=O)[C@H](C)[C@@H](O[C@H]2C[C@@](C)(OC)[C@@H](OCCCC(=O)NCCNc3cc4c(=O)c(C(=O)O)cn(C5CC5)c4cc3Cl)[C@H](C)O2)[C@H](C)[C@@H](O[C@@H]2O[C@H](C)C[C@H](N(C)C)[C@H]2O)[C@](C)(O)C[C@@H](C)CN(C)[C@H](C)[C@@H](O)[C@]1(C)O | ≥ 64 | 64 (≈ 56.2 µM) | 8 (≈ 7.02 µM) | 4 (≈ 3.51 µM) | ≤ 0.125 | 4 (≈ 3.51 µM) | ≤ 0.125 | 4 (≈ 3.51 µM) | 0.25 (≈ 0.22 µM) | 32 (≈ 28.1 µM) | 0.5 (≈ 0.439 µM) | 2 (≈ 1.76 µM) | 2 (≈ 1.76 µM) | 0.5 (≈ 0.439 µM)
6 | CC[C@H]1OC(=O)[C@H](C)[C@@H](O[C@H]2C[C@@](C)(OC)[C@@H](OCCCC(=O)NCCOCCNc3cc4c(=O)c(C(=O)O)cn(C5CC5)c4cc3Cl)[C@H](C)O2)[C@H](C)[C@@H](O[C@@H]2O[C@H](C)C[C@H](N(C)C)[C@H]2O)[C@](C)(O)C[C@@H](C)CN(C)[C@H](C)[C@@H](O)[C@]1(C)O | ≥ 64 | 64 (≈ 54.1 µM) | 4 (≈ 3.38 µM) | 2 (≈ 1.69 µM) | 0.25 (≈ 0.211 µM) | 4 (≈ 3.38 µM) | ≤ 0.125 | 8 (≈ 6.76 µM) | – | 64 (≈ 54.1 µM) | 4 (≈ 3.38 µM) | 1 (≈ 0.845 µM) | 2 (≈ 1.69 µM) | ≤ 0.125
7 | CC[C@H]1OC(=O)[C@H](C)C(=O)[C@H](C)[C@@H](O[C@@H]2O[C@H](C)C[C@H](N(C)C)[C@H]2O)[C@](C)(OCC=Cc2cnc3ccccc3c2)C[C@@H](C)C(=O)[C@H](C)[C@H]2NC(=O)O[C@@]21C [CETHROMYCIN] | ≥ 64 | > 64 | 1 (≈ 1.31 µM) | ≤ 0.125 | – | ≤ 0.125 | ≤ 0.125 | 0.25 (≈ 0.326 µM) | – | 0.25 (≈ 0.326 µM) | – | – | 1 (≈ 1.31 µM) | ≤ 0.125
